From ChEMBL document CHEMBL3244020, “Trichloroacetamidines, a new class of positive inotropic agents” (J Med Chem, 1978)
Activity calls are given as the source filed them. No cut-off for these calls is given here.

Experiments:
Felis catus [1] = organism: Felis catus; experiment: (§1) Positive inotropic activity in cat heart papillary muscle assessed as increase in contractile force at 10 ug/mL measured for 5 to 30 mins; assay type: functional; conditions: Muscle tissue
Procedure, shortened: (§2)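 Right-ventricular cat papillary muscles in Krebs–Henseleit at 37 °C, field-stimulated at 1/s (4–10 ms, 6–10 V). Muscles equilibrated about 90 min, until force fell to 25–30% of original. Compound added and force recorded at 5, 10, 20 and 30 min, followed by ouabain 0.5 μg/mL. Positives were retested on three more preparations at ≥3 concentrations. Scored as mg increase in contractile force.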

[2] = Positive inotropic activity in cat heart papillary muscle assessed as increase in contractile force at 2.5 ug/mL measured for 5 to 30 mins; assay type: functional, Felis catus, Muscle tissue; procedure, shortened: as §2
[3] = (§3) Positive inotropic activity in cat heart papillary muscle assessed as increase in contractile force at 0.63 ug/mL measured for 5 to 30 mins; assay type: functional, Felis catus, Muscle tissue
Procedure, shortened: (§4)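 Right-ventricular papillary muscles from cat hearts in a 100-mL bath of Krebs–Henseleit solution at 37 °C, driven electrically with square waves of 4–10 ms, 6–10 V, 1/s. Equilibrated about 90 min until force fell to 25–30% of initial. Compound added, contractile force read at 5, 10, 20 and 30 min, then ouabain 0.5 μg/mL as a responsiveness check. Positive inotropy means a rise above 20%.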

[4] = as §1; assay type: functional, Felis catus, Muscle tissue; procedure, shortened: as §2
Felis catus [5] = organism: Felis catus; experiment: Positive inotropic activity in cat heart papillary muscle assessed as increase in contractile force up to 10 ug/mL measured for 5 to 30 mins in presence of beta-adrenergic inhibitor sotalol; assay type: functional, tissue-based
Procedure, shortened: (§5)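 Cat right-ventricular papillary muscle in Krebs–Henseleit at 37 °C, electrically driven at 1/s. Force recorded 5–30 min after compound, in the presence of the β-blocker sotalol at 10 μg/mL. Scored as mg increase in contractile force.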

[6] = Positive inotropic activity in cat heart papillary muscle assessed as concentration required to increase contractile force by 500 mg measured for 5 to 30 mins; assay type: functional, Felis catus, Muscle tissue; procedure, shortened: as §2
[7] = Dissociation constant, pKa of the compound; assay type: physicochemical
Procedure, shortened: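 pKa determined in water or in 30% EtOH–70% H2O, depending on compound.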

[8] = Positive inotropic activity in cat heart papillary muscle assessed as increase in contractile force at 0.156 ug/mL measured for 5 to 30 mins; assay type: functional, Felis catus, Muscle tissue
Procedure, shortened: (§6)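 Right-ventricular cat papillary muscles in Krebs–Henseleit solution at 37 °C, paced at 1/s (4–10 ms, 6–10 V square waves). Equilibrated about 90 min; compound added once force had fallen to 25–30% of original (1.5–2 h). Force recorded 5, 10, 20 and 30 min after addition, then ouabain 0.5 μg/mL added. Increase over 20% scored positive. Actives retested on three further preparations at ≥3 concentrations.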

[9] = Positive inotropic activity in cat heart papillary muscle assessed as increase in contractile force at 0.5 ug/mL measured for 5 to 30 mins; assay type: functional, Felis catus, Muscle tissue; procedure, shortened: as §6
[10] = Positive inotropic activity in cat heart papillary muscle assessed as increase in contractile force at 1 ug/mL measured for 5 to 30 mins; assay type: functional, Felis catus, Muscle tissue; procedure, shortened: as §6
[11] = (§7) Inhibition of guinea pig kidney Na+-K+ dependent ATPase after 10 to 20 mins; set-up: species or system Cavia porcellus; conditions: read-out: I50
Procedure, shortened: (§8)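 Partially purified membrane ATPase from calf heart or guinea pig renal cortex. Reaction started by final addition of enzyme. Incubated at 37 °C under air, with aliquots taken at 10 and 20 min. Liberated phosphate measured by the Lowry–Lopez method. I50 came from log inhibitor vs percent inhibition lines, at least three points. This was done only where acute inhibition was >50% at 1 × 10⁻³ M.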

Canis familiaris = experiment: Positive inotropic activity in Beagle dog assessed as increase in left ventricular contractile force at 50 mg/kg, iv; assay type: functional, organism-based; set-up: dose 50 mg/kg; conditions: Canis lupus familiaris, Heart left ventricle
[12] = (§9) Inhibition of calf heart Na+-K+ dependent ATPase after 10 to 20 mins; set-up: species or system Bos taurus; conditions: read-out: I50; procedure, shortened: as §8
[13] = Positive inotropic activity in cat heart papillary muscle assessed as increase in contractile force at 2 ug/mL measured for 5 to 30 mins; assay type: functional, Felis catus, Muscle tissue; procedure, shortened: as §6
[14] = Inhibition of calf heart Na+-K+ dependent ATPase preincubated for 30 mins measured after 10 to 20 mins; set-up: species or system Bos taurus; conditions: read-out: I50
Procedure, shortened: (§10)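 Partially purified membrane ATPase from calf heart or guinea pig renal cortex. Inhibitor plus enzyme were preincubated 30 min at 10× final concentrations, then added to the otherwise complete assay system. Incubated at 37 °C under air, with aliquots taken at 10 and 20 min. Liberated phosphate measured by the Lowry–Lopez method. I50 came from log inhibitor vs percent inhibition lines, at least three points.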

Cavia porcellus = organism: Cavia porcellus; experiment: as §7; procedure, shortened: as §8
Bos taurus = organism: Bos taurus; experiment: as §9; procedure, shortened: as §8
Felis catus [15] = organism: Felis catus; experiment: Positive inotropic activity in cat heart papillary muscle assessed as increase in contractile force at 10 ug/mL measured for 5 to 30 mins in presence of beta-adrenergic inhibitor sotalol; assay type: functional, tissue-based; procedure, shortened: as §5
Felis catus [16] = organism: Felis catus; experiment: Positive inotropic activity in heart papillary muscle isolated from reserpine-treated cat assessed as increase in contractile force at 10 ug/mL measured for 5 to 30 mins; assay type: functional, tissue-based; conditions: Muscle tissue
Procedure, shortened: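 Cats pretreated with reserpine 0.5 mg/kg ip before papillary muscle isolation. Right-ventricular muscles kept in Krebs–Henseleit at 37 °C, stimulated at 1/s, and force recorded at 5–30 min after compound addition.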

[17] = Inhibition of guinea pig kidney Na+-K+ dependent ATPase preincubated for 30 mins measured after 10 to 20 mins; set-up: species or system Cavia porcellus; conditions: read-out: I50; procedure, shortened: as §10
Felis catus [18] = organism: Felis catus; experiment: as §3; assay type: functional; conditions: Muscle tissue; procedure, shortened: as §4

Structure (SMILES): C[C@@H](NC(=N)C(Cl)(Cl)Cl)c1ccccc1
- Activity (Felis catus [1]): inactive

Structure (SMILES): C=CCN(CC=C)C(=N)C(Cl)(Cl)Cl
- Activity (Felis catus [1]): inactive

Structure (SMILES): ClC(Cl)(Cl)C1=NCCN1
- Activity [2]: 201 mg
- Activity [3]: <200 mg
- Activity [4]: >600 mg
- Activity (Felis catus [5]): Active
- Activity [6]: 4.86 µg/mL

Structure (SMILES): COc1ccc(CNC(=N)C(Cl)(Cl)Br)cc1
- pKa [7]: 6.15

Structure (SMILES): C[C@H](NC(=N)C(Cl)(Cl)Cl)c1ccccc1.Cl
- Activity [4]: <200 mg
- Activity (Felis catus [5]): Active
- Activity [6]: >10 µg/mL

Structure (SMILES): CCCNC(=N)C(Cl)(Cl)Cl.Cl
- Activity [2]: 201 mg
- Activity [4]: >600 mg
- Activity (Felis catus [5]): Active
- Activity [6]: 2.22 µg/mL
- Activity [8]: < 200 mg

Structure (SMILES): Cl.N=C(NCCCNC(=N)C(Cl)(Cl)Cl)C(Cl)(Cl)Cl
- Activity [4]: <200 mg
- Activity (Felis catus [5]): Active
- Activity [6]: >10 µg/mL

Structure (SMILES): C[C@@H]1O[C@@H](O[C@H]2C[C@@H](O)[C@]3(CO)[C@H]4[C@H](O)C[C@]5(C)[C@@H](C6=CC(=O)OC6)CC[C@]5(O)[C@@H]4CC[C@]3(O)C2)[C@H](O)[C@H](O)[C@H]1O [OUABAIN]
- Activity [9]: 201 mg
- Activity [10]: >600 mg
- IC50 [11]: 0.5 µM
- Activity (Canis familiaris): Active
- IC50 [12]: 0.5 µM
- Activity [13]: >600 mg
- IC50 [14]: 0.2 µM

Structure (SMILES): Cl.N=C(NCCCO)C(Cl)(Cl)Cl
- Activity [2]: <200 mg
- Activity [4]: 201 mg
- Activity (Felis catus [5]): Active
- Activity [6]: >10 µg/mL

Structure (SMILES): N=C(NCc1ccccc1CO)C(Cl)(Cl)Cl
- I50 (Cavia porcellus): inactive
- I50 (Bos taurus): inactive
- Activity [4]: 201 mg
- Activity (Felis catus [5]): Active

Structure (SMILES): C/N=C(\N(C)C)C(Cl)(Cl)Cl
- Activity (Felis catus [15]): inactive

Structure (SMILES): CC(=O)OC(CNC(=N)C(Cl)(Cl)Cl)COc1ccccc1.Cl (centres undefined)
- Activity [2]: 201 mg
- Activity [3]: <200 mg
- IC50 [12]: 170 µM
- Activity (Felis catus [16]): Active
- Activity [4]: >600 mg
- Activity (Felis catus [5]): Active
- Activity [6]: 4.96 µg/mL
- IC50 [14]: 70 µM

Structure (SMILES): COc1ccc(CNC(=N)C(Cl)(Cl)Cl)cc1.Cl
- IC50 [11]: 800 µM
- Activity [2]: 201 mg
- Activity [3]: <200 mg
- pKa [7]: 6
- IC50 [12]: 20 µM
- Activity (Felis catus [16]): Active
- IC50 [17]: 100 µM
- Activity [4]: >600 mg
- Activity (Felis catus [5]): Active
- Activity [6]: 4.99 µg/mL
- IC50 [14]: 5 µM

Structure (SMILES): C=CCN/C(=N\C)C(Cl)(Cl)Cl.Cl
- Activity [2]: 201 mg
- Activity (Felis catus [18]): inactive
- Activity [4]: >600 mg
- Activity (Felis catus [5]): Active
- Activity [6]: 3.89 µg/mL

Structure (SMILES): C=CCNC(=N)C(Cl)(Cl)Cl.Cl
- Activity [2]: 201 mg
- Activity (Felis catus [18]): inactive
- Activity (Felis catus [16]): Active
- Activity [4]: >600 mg
- Activity [6]: 2.78 µg/mL
- Activity (Felis catus [15]): inactive

Structure (SMILES): N=C(NCCO)C(Cl)(Cl)Cl
- Activity [2]: <200 mg
- Activity (Felis catus [18]): inactive
- Activity [4]: >600 mg
- Activity (Felis catus [5]): Active
- Activity [6]: 5.5 µg/mL

Structure (SMILES): CNC(=N)C(Cl)(Cl)Cl.Cl
- I50 (Cavia porcellus): inactive
- Activity [2]: >600 mg
- Activity [3]: 201 mg
- IC50 [12]: 1000 µM
- Activity [4]: >600 mg
- Activity [6]: 0.98 µg/mL
- Activity (Felis catus [15]): inactive

Structure (SMILES): CC(=O)Nc1ccc(OCC(O)CNC(=N)C(Cl)(Cl)Cl)cc1 (centres undefined)
- Activity [4]: 201 mg
- Activity (Felis catus [5]): Active

Structure (SMILES): Cl.N=C(N)C(Cl)(Cl)Cl
- Activity [2]: 201 mg
- Activity [3]: <200 mg
- Activity (Felis catus [16]): Active
- Activity [4]: >600 mg
- Activity (Felis catus [5]): Active
- Activity [6]: 2.68 µg/mL

Structure (SMILES): Cn1cc(CNC(=N)C(Cl)(Cl)Cl)c2ccccc21
- Activity [4]: 201 mg
- Activity (Felis catus [5]): Active

Structure (SMILES): C/N=C(\NCC1CC1)C(Cl)(Cl)Cl.Cl
- Activity [4]: >600 mg
- Activity (Felis catus [5]): Active
